Experimental data: ChEMBL document CHEMBL2163220 (J Med Chem, 2012)
Active and inactive are the calls of the source.

Columns and labels:
[1] = system: T1, Androgen receptor (Homo sapiens), P10275 [H875Y]; assay: Antagonist activity at androgen receptor H874Y mutant expressed in human PC3 cells assessed as reduction in DHT-induced receptor transactivation at 0.1 to 1 uM by luciferase reporter gene assay; assay type: functional, cell-based; conditions: PC-3
T1 sequence (whole entry): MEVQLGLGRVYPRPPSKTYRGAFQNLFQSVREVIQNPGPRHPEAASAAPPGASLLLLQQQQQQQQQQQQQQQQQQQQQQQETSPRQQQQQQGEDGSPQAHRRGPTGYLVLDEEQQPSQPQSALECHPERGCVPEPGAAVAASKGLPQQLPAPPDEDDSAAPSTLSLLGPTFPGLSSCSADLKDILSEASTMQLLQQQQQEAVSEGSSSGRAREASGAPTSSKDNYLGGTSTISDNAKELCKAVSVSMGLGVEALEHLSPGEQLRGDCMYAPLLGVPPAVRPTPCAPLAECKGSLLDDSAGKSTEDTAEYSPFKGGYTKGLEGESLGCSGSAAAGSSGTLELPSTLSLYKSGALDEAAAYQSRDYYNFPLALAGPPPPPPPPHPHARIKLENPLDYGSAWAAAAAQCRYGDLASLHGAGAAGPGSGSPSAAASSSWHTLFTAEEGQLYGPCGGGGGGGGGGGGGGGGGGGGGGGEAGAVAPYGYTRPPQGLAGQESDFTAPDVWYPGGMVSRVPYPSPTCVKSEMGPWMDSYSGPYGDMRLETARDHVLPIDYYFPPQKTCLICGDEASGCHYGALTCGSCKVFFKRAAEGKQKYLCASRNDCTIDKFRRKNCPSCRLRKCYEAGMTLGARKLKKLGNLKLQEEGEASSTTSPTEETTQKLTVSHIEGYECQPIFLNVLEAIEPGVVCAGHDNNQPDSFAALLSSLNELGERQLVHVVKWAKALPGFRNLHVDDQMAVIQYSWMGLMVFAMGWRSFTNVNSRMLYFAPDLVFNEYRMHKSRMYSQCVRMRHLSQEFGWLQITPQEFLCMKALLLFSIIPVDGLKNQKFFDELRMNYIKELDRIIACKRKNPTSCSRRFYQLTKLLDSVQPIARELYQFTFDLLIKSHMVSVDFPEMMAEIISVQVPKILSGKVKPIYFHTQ
Summary of the method: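 Full-length wild-type or mutant AR plasmid transiently transfected into PC-3 cells with MMTV-luc and Renilla luciferase reporters. Cells treated with DMSO vehicle or compound at 0.1 and 1 μM, alone or with 0.1 nM DHT. Luciferase read as relative luciferase units. Run in triplicate.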

[2] = target: T2, Progesterone receptor (Homo sapiens) (UniProt P06401); assay: Agonist activity at progesterone receptor in human PC3 cells assessed as stimulation of receptor transactivation at 1 uM by luciferase reporter gene assay; assay type: functional, cell-based; conditions: PC-3
T2 sequence (whole entry): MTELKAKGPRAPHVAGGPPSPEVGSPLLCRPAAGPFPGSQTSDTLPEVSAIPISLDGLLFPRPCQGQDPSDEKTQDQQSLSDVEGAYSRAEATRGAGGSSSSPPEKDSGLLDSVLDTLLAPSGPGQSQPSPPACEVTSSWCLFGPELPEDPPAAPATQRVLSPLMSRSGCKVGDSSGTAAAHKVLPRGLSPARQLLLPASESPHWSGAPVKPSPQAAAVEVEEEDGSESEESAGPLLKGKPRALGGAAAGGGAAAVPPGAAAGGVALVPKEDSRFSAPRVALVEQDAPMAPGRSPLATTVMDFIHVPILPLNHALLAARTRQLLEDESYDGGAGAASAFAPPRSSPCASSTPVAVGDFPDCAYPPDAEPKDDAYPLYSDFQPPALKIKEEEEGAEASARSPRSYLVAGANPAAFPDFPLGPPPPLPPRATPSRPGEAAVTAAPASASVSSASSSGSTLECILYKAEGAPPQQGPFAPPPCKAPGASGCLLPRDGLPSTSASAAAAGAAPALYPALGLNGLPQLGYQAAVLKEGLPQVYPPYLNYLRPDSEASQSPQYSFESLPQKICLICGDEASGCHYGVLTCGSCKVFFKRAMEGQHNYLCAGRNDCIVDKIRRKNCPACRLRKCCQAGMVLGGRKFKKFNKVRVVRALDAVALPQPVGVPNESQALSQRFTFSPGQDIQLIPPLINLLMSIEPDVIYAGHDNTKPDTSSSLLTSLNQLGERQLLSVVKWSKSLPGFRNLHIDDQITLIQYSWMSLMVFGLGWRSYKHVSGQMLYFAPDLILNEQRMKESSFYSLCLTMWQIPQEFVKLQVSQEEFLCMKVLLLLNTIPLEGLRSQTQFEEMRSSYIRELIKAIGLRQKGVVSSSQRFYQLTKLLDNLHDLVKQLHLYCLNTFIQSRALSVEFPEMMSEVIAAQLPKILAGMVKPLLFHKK
Summary of the method: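 PC-3 cells lack detectable PR, so they were cotransfected with a PR expression plasmid and the MMTV-luc reporter. Compound tested at 1 μM, alone or against transactivation induced by 10 nM R5020. Read-out was luciferase reporter activity.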

[3] = system: PC-3; assay: Effect on in Maspin expression in human PC3 cells deficient in wild type androgen receptor at 5 uM by luciferase reporter gene assay; assay type: functional, cell-based
Summary of the method: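 PC-3 cells were transfected with maspin-luc, with or without cotransfected AR. Cells were exposed to DMSO vehicle or compound at 2.5 and 5 μM. Luciferase activity was measured in triplicate.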

[4] = system: LNCaP (Homo sapiens); assay: Effect on androgen receptor gene expression in human LNCaP cells at 1 or 2.5 uM incubated for 24 hrs by RT-PCR

Measured: Activity

Cc1coc2c1C(=O)C(=O)c1c-2ccc2c1CCCC2(C)C [TANSHINONE IIA]
inactive: all assays above
